We go through five molecules from publication PMC4145632 (ACS Chemical Biology, 2014).

For series [1], the system named is HCT116 cells. The experiment in a line: MTS cytotoxicity assay in HCT116 cells. The format is cell-based, human. The settings on record: HCT116, 48 h, all concentrations tested 1.6–25 μM. In general terms: Tetrazolium assays rely on reduction of a dye to a coloured formazan, in cell work by metabolically active cells.
Series [2] relates to PA-1/E6 cells. The experiment in a line: p53 level Western blot in PA-1/E6 cells. The class given is cell-based, human. The settings on record: PA-1/E6, Western blot of remaining cells after treatment. In a few lines: (§1)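 PA-1 and PA-1/HPV16 E6 cells treated with test compound at the same concentrations used for the resazurin viability test. Remaining cells washed, lysed in RIPA buffer with protease inhibitors and protein normalised by BCA. Lysates resolved by SDS-PAGE, transferred to PVDF and immunoblotted for p53.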

The next series concerns the target E6–E6AP interaction (Human papillomavirus type 16, UniProt P03126). Put plainly: ELISA-based E6–E6AP association assay. The class given is binding, HPV16. The conditions noted are these: E6M-GST / MBP-E6AP association.
Series [3] is described as follows: Resazurin cell viability, PA-1/E6 cells. The format is cell-based, human. The settings on record: human, PA-1/E6 cells (PA-1 cells stably transfected with E6). A digest of the protocol:
(§2)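 Cells plated on day 1; test compound in DMSO, or DMSO, added on day 2. Puromycin as control. Flavonoid compounds and puromycin incubated 24 h. Resazurin then added to 5 μM final for 1 h; resorufin fluorescence read at 590 nm as a surrogate for viability. Cells: HCT116, parental PA-1 (human ovarian teratocarcinoma) or PA-1 stably transfected with HPV16 E6.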
(In general: Alamar Blue is a resazurin reagent that responds to reducing activity.)

Series [4] deals with PA-1/E6 cells. The experiment in a line: Resazurin cell viability, PA-1/E6 cells. The format is cell-based, human. The settings on record: PA-1/E6, 24 h. A digest of the protocol:
as §2

For the next series, the system named is PA-1 cells. The experiment in a line: p53 level Western blot in PA-1 cells. The format is cell-based, human. The settings on record: PA-1, Western blot of remaining cells after treatment. In a few lines:
as §1
In general terms: A western blot detects proteins with antibodies after separation by electrophoresis.

The subject of a further series is SiHa cells. The experiment in a line: Cell proliferation in SiHa cells. The conditions noted are these: data not shown. The format is cell-based, human.
The test system of the next series is HeLa (HPV18 integrated). The experiment in a line: p53 level Western blot in HeLa cells. The class given is cell-based, human. The settings on record: 48 h, compound 1–10 μM. In a few lines: (§3)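 Cells plated, then dosed next day with increasing concentrations of test compound in DMSO, or DMSO control, for 48 h. HCT116 (colon, wild-type p53) got the same concentrations as SiHa/HeLa. Cells washed twice, lysed in RIPA buffer with protease inhibitors, and protein normalised by BCA. Lysates run on SDS-PAGE, transferred to PVDF and probed with anti-p53 antibody.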

Series [5] concerns HCT116 cells. Put plainly: p53 level Western blot in HCT116 cells. The format is cell-based, human. A digest of the protocol:
as §3

The next series concerns E6M. Put plainly: Fluorescent E6 thermal stability assay. The class given is binding, HPV16. The settings on record: E6M melting curve 20-80 °C, 4 µM E6M, 10 µM compound. A digest of the protocol:
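Full-length untagged E6M: bacterially expressed 6xHis-SUMO fusion, SUMO-protease cleaved, SUMO removed on Ni-NTA. E6M mixed in buffer with SYPRO orange and test compound in DMSO, or DMSO control. Controls: protein only, compound only. Heated 20–80 °C in a real-time PCR instrument; fluorescence at 580 nm (dye bound to protein) read against temperature. Run in replicate.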

For a further series, the system named is SiHa (HPV16 integrated). The experiment in a line: p53 level Western blot in SiHa cells. The class given is cell-based, human. The settings on record: 48 h, compound 1–10 μM. A digest of the protocol:
as §3

The next series relates to HeLa cells. The experiment in a line: Cell proliferation in HeLa cells. The format is cell-based, human. The conditions noted are these: data not shown.
Series [6] has as its system HCT116 cells. Put plainly: Resazurin cell viability, HCT116 cells. The class given is cell-based, human. The settings on record: HCT116, 24 h. In a few lines: as §2
Another series has as its system PA-1 parental cells. Put plainly: Resazurin cell viability, PA-1 parental cells. The format is cell-based, human. The settings on record: 24 h. In a few lines: as §2
In series [7] the test system is HPV-positive cell lines. The conditions noted are these: HPV-positive cell lines ref 33; cited from earlier work.
In series [8] the test system is HPV-positive cell lines. The conditions noted are these: cited from earlier work.
[9] abbreviates: HCT116, same concentrations as viability test (Figure 6B).

Sequence of E6–E6AP interaction (P03126 whole entry): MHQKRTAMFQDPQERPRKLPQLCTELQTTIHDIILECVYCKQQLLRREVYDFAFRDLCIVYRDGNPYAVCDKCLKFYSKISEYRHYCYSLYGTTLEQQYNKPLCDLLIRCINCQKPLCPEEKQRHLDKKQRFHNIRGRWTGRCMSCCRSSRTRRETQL
Sequence of E6–E6AP interaction (Q05086 363-440, further chain): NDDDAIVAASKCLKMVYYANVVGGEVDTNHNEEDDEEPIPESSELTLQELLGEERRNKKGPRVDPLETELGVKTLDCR

Consider `O=c1c(O)c(-c2ccc(O)c(O)c2)oc2c(O)c(O)cc(O)c12` [Gossypetin], for which, in the series on HCT116 cells [1], the “Toxicity (MTS)” value is listed as “not toxic”. The p53 levels entry in the series with PA-1/E6 cells [2] is “concentration dependent increase”; in the series with PA-1 cells, “unchanged”; in the series with HeLa (HPV18 integrated), “significant increase in p53 levels”; with HCT116 cells [5] (setting [9]) it was “unchanged”; in the series with SiHa (HPV16 integrated) it was “significant increase in p53 levels”. For the same molecule, the “ELISA IC50 (stated in words)” value on E6–E6AP interaction was “sub-micromolar”. In addition, the viability – broadly, a per cent measure of how many cells are alive, often set against a control – at 24 h in series [3] was above 50%. Besides, the “Cell viability (resazurin)” value in the series on PA-1/E6 cells [4] is listed as “sensitive”. Further, the “Inhibition of cell proliferation” value with SiHa cells and with HeLa cells was “did not observe an inhibition of cell proliferation” throughout. In addition, the “Thermal Stability” value in the series on E6M is “stabilizes E6M”.

Consider `COc1ccc(C[C@H](N)C(=O)N[C@H]2[C@@H](O)[C@H](n3cnc4c(N(C)C)ncnc43)O[C@@H]2CO)cc1` [Puromycin, reference compound], for which the “Cell viability (resazurin)” value in the series with HCT116 cells [6], with PA-1/E6 cells [4] and in the series with PA-1 parental cells was “equally cytotoxic” in each case.

For the molecule `O=c1cc(-c2ccccc2)oc2cc(O)c(O)c(O)c12` [baicalein], the figures for the p53 levels entry in the series on PA-1/E6 cells [2], with PA-1 cells and with HCT116 cells [5] (setting [9]) were “concentration dependent increase”, “unchanged” and “unchanged”, respectively. The “ELISA IC50 (stated in words)” value on E6–E6AP interaction is “sub-micromolar”. Further, the viability at 24 h in series [3] was above 50%. Also, the “Cell viability (resazurin)” value in the series on PA-1/E6 cells [4] is on record as “sensitive”. In addition, the “Inhibition of cell proliferation” value with SiHa cells and in the series on HeLa cells was “did not observe an inhibition of cell proliferation” each time.

Turning to `CC[n+]1c(-c2ccccc2)c2cc(N)ccc2c2ccc(N)cc21` [ethidium bromide, Ethidium bromide, reference compound], the p53 levels result in the series on HCT116 cells [5] (HCT116 (HPV-negative, wild-type p53), 48 h, Western blot) was “effectively stabilized p53”.

With `O=c1cc(-c2ccc(O)c(O)c2)oc2cc(O)cc(O)c12` [luteolin], the “p53 and p21Cip1/Waf1 protein” value in the series on HPV-positive cell lines [7] was “increase in p53 and p21^Cip1/Waf1 protein”. Besides, the “Viability of HPV-positive cell lines” value in the series with HPV-positive cell lines [8] is given as “decreased viability”.
